# Most compounds without a hit are left out; they make up all but 4.3% or so of the library.
# ALR H2O2 inh: blocks human ALR sulfhydryl oxidase activity. inhibition, % (no concentration beside the values). AID 485317. P55789. purified ALR, DTT oxidation, H2O2 HRP-luminol luminescence. hit rate 3.8% among 290,000;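 active means mean replicate inhibition above about 79%, with every replicate also reaching it, limit read from the data; inconclusive means only one of the two criteria met; inactive means mean below limit and not every replicate reaching it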
# Target sequence (P55789 whole entry, looked up): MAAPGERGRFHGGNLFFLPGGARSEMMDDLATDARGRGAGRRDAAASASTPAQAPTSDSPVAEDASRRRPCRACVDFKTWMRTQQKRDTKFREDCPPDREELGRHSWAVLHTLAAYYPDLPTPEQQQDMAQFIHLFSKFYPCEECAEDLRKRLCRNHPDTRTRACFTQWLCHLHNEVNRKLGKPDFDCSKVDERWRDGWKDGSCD
# CAL PDZ FP-1: inhibitors of human CAL PDZ peptide binding; purified CAL PDZ, TMR-peptide fluorescence polarization, 1 h; AID 504414; hit rate 0.02% among 330,000; inhibition, % at 20 µM; Q9HD26;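 active means highest replicate inhibition of at least 40%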;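 further: plate controls were DMSO neutral control wells for no effect and unlabeled competitor peptide control wells for full effect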
#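 Material: tagged CAL PDZ protein CerCALP, purified; buffer or medium: sodium phosphate/NaCl buffer pH 7.4 with TCEP, IgG, Thesit; also added: fluorescent TMR peptide probe; schedule: 1 h incubation at room temperature before polarization reading; technique: fluorescence polarization from S- and P-plane intensities, G-factor corrected; control set: unlabelled peptide and DMSO controls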
# Rtt109 HAT inh: inhibitors of Candida albicans Rtt109/Vps75 histone acetyltransferase; Q5AAJ8; hit rate 0.16% among 330,000; AID 540336; purified Rtt109/Vps75, ThioGlo CoA-SH fluorescence, 4 h; inhibition, % at 34.9 µM;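 active means inhibition of at least 50% in every replicate; inconclusive means best replicate reaches 50% inhibition but some replicates fall short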
# Target sequence (Q5AAJ8 whole entry, looked up): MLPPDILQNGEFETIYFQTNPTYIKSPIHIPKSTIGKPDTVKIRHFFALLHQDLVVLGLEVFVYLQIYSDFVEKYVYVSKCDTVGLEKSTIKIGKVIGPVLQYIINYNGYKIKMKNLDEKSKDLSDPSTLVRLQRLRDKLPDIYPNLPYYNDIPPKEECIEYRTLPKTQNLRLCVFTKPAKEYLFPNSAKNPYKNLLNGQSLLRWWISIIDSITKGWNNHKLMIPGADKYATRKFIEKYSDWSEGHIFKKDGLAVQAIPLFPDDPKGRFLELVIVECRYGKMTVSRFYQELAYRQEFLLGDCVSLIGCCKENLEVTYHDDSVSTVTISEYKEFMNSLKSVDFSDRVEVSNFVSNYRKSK
# DYRK1A inh: Dyrk1A (rat) kinase inhibition | Q63470 | hit rate 0.43% among 310,000 | inhibition, % at 12.5 µM | AID 504441 | ADP-Glo luminescence, NFATc1 peptide; in the data active means inhibition above about 50%;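 further: plate controls were vehicle with enzyme for no effect and no enzyme for full effect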
# CAL PDZ FP-2: CAL PDZ (human) peptide binding inhibition; Q9HD26; purified CAL PDZ, TMR-peptide fluorescence polarization, 1 h; inhibition, % at 24.9 µM; hit rate 0.92% among 300,000; AID 602252;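 active means mean inhibition of at least 30% with at least half of replicates also reaching 30%; inconclusive means no clear call, values can overlap the other calls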;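 further: 0% = DMSO neutral control and 100% = excess unlabeled competitor peptide PRC23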
# An asterisk follows results filed as active; ? = inconclusive; nt = no result shown.
SMILES,ALR H2O2 inh,CAL PDZ FP-1,Rtt109 HAT inh,DYRK1A inh,CAL PDZ FP-2
COc1ccc(-c2nc(CS(=O)CC(=O)NCCc3ccc(C)cc3)c(C)o2)cc1OC (centres undefined),99*,0,-8,0,6
Cc1ccc(-n2c(Cc3ccccc3)n[nH]c2=S)cc1,92*,-1,-5,1,nt
COc1cccc(N2CCN(C(=S)NCc3ccco3)CC2)c1,87*,-1,0,-3,-1
O=C(COc1ccc(S(=O)(=O)Nc2ccc(Cl)cc2)cc1)N1CCOCC1,-13,-1,1,-7,100*
C=CCN1C=CC(=CC=C(C#N)C#N)C=C1,99*,1,2,1,nt
O=C(O)c1ccccc1OCCOc1ccccc1C(=O)O,-1,-1,3,nt,-3
COC(=O)c1ccc(NC(=O)CSc2nnc(-c3cccnc3)o2)cc1,99*,-2,-3,-2,-5
COc1ccc(Cl)cc1NCCC(O)c1ccc(F)cc1 (centres undefined),99*,0,7,6,-5
O=c1cc(-c2cccc3ccccc23)[nH][nH]1,88*,-1,15,49,1
CN1C(=O)CC(N2CCN(c3ccccc3)CC2)C1=O (centres undefined),94*,0,-6,-4,0
Cc1ccc(C2(C)NC(=O)N(CC(=O)Nc3ccccc3N3CCCCC3)C2=O)cc1 (centres undefined),4,-2,8,-5,-4
Cc1nn(C)c(Nc2ccc(Br)cc2)c1Br,93*,-3,3,-6,-4
Nc1ncnc2c1C(c1ccccc1)c1c(ccc3ccccc13)O2 (centres undefined),-2,62*,-5,21,-5
CC(=O)c1cnc(SCc2ccc(Cl)cc2)nc1C,1,0,11,2,-3
COCC(C)n1c(C)cc(C(=O)CSc2ccc(NC(C)=O)cc2)c1C (centres undefined),98*,1,0,2,nt
CCOC(=S)SCc1cn2ccccc2n1,98*,-1,6,-1,-3
CCn1c(=S)sc2c(=O)[nH]c(SCC(=O)Nc3cc(OC)ccc3OC)nc21,-3,-8,4,1,-10
CCOC(=O)C1CCN(C(=O)c2ccc(N(C)S(=O)(=O)c3ccc(OC)cc3)cc2)CC1,-8,0,-5,0,4
CCN(CC)c1ccc(/C=N/N=C(N)N)c(O)c1,76*,-2,8,4,0
CCOC(=O)C(=Cc1cc(=O)c(OC)co1)C(=O)OCC,nt,0,78*,-2,1
CCCCOc1ccccc1C(=O)NNC(=S)NC(=O)c1ccccc1[N+](=O)[O-],84*,1,-11,2,-4
COc1ccc(CCC(=O)NCCS(=O)(=O)N2CCN(c3ccccc3OC)CC2)cc1,38,-1,9,-5,-4
COc1cccc(/C=N/n2c(N)c(S(=O)(=O)c3cccs3)c3nc4ccccc4nc32)c1,-13,-1,-9,-1,1
Nc1cc(=O)[nH]c(SCCSc2ccc(F)cc2)n1,-5,-3,-4,-1,-1
COc1ncccc1-c1nnn(-c2ccc(F)cc2)n1,-2,0,-6,3,-5
SMILES,ALR H2O2 inh,CAL PDZ FP-1,Rtt109 HAT inh,DYRK1A inh,CAL PDZ FP-2
COc1ccc(OC)c(Nc2c3ccccc3nc3ccccc23)c1,?,nt,-5,5,-3
Cc1cccc(NC(=O)C2CCCN2C(=O)OCc2ccccc2)c1 (centres undefined),8,-6,-6,nt,-5
Cc1ccc(C(=O)N/C(=C\c2ccccc2F)c2nc(=S)[nH][nH]2)cc1,98*,-1,-2,3,3
CCCOc1ccc(/C(O)=C2/C(=O)C(=O)N(c3ccccn3)C2c2ccc(OC)cc2)cc1C (centres undefined),10,-3,17,-1,0
Cn1c(=O)c2c(SCC(=O)N3CCCCC3)nc(-c3ccccc3F)nc2n(C)c1=O,6,-3,10,0,-1
O=C(NNc1ccccc1)C(=O)NNS(=O)(=O)c1ccc([N+](=O)[O-])cc1,98*,-2,16,-8,-4
O=C(Nc1ccc(F)cc1)c1cccc(N2C(=O)C3C4C=CC(C5CC45)C3C2=O)c1 (centres undefined),-1,-1,16,-1,nt
CCOCCCNS(=O)(=O)c1ccc(-n2cnnn2)c(OC)c1,-3,1,-2,5,-1
CC(=O)OCC1(C)CN(c2ccccc2)NC1=O (centres undefined),99*,-1,12,0,-1
CCOc1ccccc1N1C(=O)CN(Cc2ccc(OC)c(OC)c2)C1=S,-7,nt,-3,2,48*
CC1CCN(C(=O)C2CCC(C)(C(=O)O)C2(C)C)CC1 (centres undefined),nt,0,-7,-3,1
CCOC(=O)N1CCN(C(=O)c2ccc(Cn3c(=S)[nH]c4ccc(Br)cc4c3=O)cc2)CC1,3,-1,8,1,0
O=[N+]([O-])c1ccc(-c2cn(-c3ccccc3)c(=S)[nH]2)cc1,-2,-3,nt,-11,-1
CCCCn1c2c(c(=N)c3c1CCC3)CCC2,-5,0,5,5,0
Cc1noc2ncnc(Sc3ccc(Cl)cc3)c12,80*,-1,12,7,-1
COc1ccccc1CNc1ncc(-c2ccc(F)cc2)n1C,98*,0,-10,-1,0
O=C(/C=C/c1ccco1)Nc1ccccc1N1CCCC1,99*,-1,nt,nt,2
NNC(=O)c1ccccc1OCc1ccccc1,7,1,47,9,-4
Cc1ccc(NC(=O)CSc2nncs2)cc1Cl,99*,-2,-10,2,3
CCc1ccc(/C=N\n2cnnc2)cc1,-11,-1,8,0,nt
CC(C)CNC(=S)N(CCCO)Cc1cc2cc3c(cc2[nH]c1=O)OCO3,0,0,-2,-2,1
CCc1nnc(NC(=O)CN2CCN(c3ccccc3F)CC2)s1,-2,0,-6,0,41*
CC(C)CC(=O)Nc1ccc(-c2nnn(CC(=O)NCc3ccco3)n2)cc1,-3,-3,13,0,-2
COc1ccc(CCNC(=O)CSc2ccc(NC(C)=O)cc2)cc1OC,98*,-3,24,0,-5
Cc1cccc(NC(=O)Nc2ccc(Cl)cc2)n1,-23,-1,-5,3,40*
Cc1ccc(S(=O)(=O)c2cnc(-c3ccccc3)nc2N2CCCCC2)cc1,nt,0,3,3,nt
Cc1nnc(SCC(=O)Nc2ccc(S(N)(=O)=O)cc2)n(N)c1=O,99*,0,0,-1,-5
Nc1ccc(C(=O)Nc2cccc(N)c2)cc1,99*,-1,-1,6,-10
CCc1nnc(NC(=O)CSc2ncc(-c3ccccc3)[nH]2)s1,99*,0,0,5,nt

# Bioassay records: PubChem BioAssay, Broad Institute
